Results published in ChEMBL document CHEMBL1128642, “Discovery of an orally bioavailable NK1 receptor antagonist, (2S,3S)-(2-methoxy-5-tetrazol-1-ylbenzyl)(2-phenylpiperidin-3-yl)amine (GR203040), with potent antiemetic activity” (J Med Chem, 1995).

Organism: Canis familiaris
Experiment: In vitro metabolic turnover (% parent lost) after exposure to dog hepatic microsomes (hepatic first pass metabolism)
Format: functional
Settings: Canis lupus familiaris, Liver
Procedure, shortened: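 Dog liver microsomes with an NADPH-regenerating system, shaken at 37 °C. Centrifuged, then parent compound quantified by reverse-phase HPLC with UV detection at 215 nm. Turnover (% parent lost) taken from the peak-area difference versus a control incubation lacking NADPH regeneration.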

Row | SMILES | Metabolic turnover [%]
1 | COc1ccc(-c2c(C)noc2C)cc1CN[C@H]1CCCN[C@H]1c1ccccc1 | 92
2 | COc1ccc(-n2cnnn2)cc1CN[C@H]1CCCN[C@H]1c1ccccc1 | 51
3 | COc1ccc(-c2nnnn2C)cc1CN[C@H]1CCCN[C@H]1c1ccccc1 | 27
4 | COc1ccc(-n2ncnn2)cc1CN[C@H]1CCCN[C@H]1c1ccccc1 | 65
5 | COc1ccccc1CN[C@H]1CCCN[C@H]1c1ccccc1 [CP-99994] | 100
6 | COc1ccc(-c2ccco2)cc1CN[C@H]1CCCN[C@H]1c1ccccc1 | 100
7 | COc1ccc(Br)cc1CN[C@H]1CCCN[C@H]1c1ccccc1 | 60
8 | COc1ccc(-c2cncnc2)cc1CN[C@H]1CCCN[C@H]1c1ccccc1 | 36
9 | COc1ccc(-c2nnn(C)n2)cc1CN[C@H]1CCCN[C@H]1c1ccccc1 | 63
10 | COc1ccc(-c2ccoc2)cc1CN[C@H]1CCCN[C@H]1c1ccccc1 | 85
11 | COc1ccc(-c2ccsc2)cc1CN[C@H]1CCCN[C@H]1c1ccccc1 | 92
12 | COc1ccc(-c2nccs2)cc1CN[C@H]1CCCN[C@H]1c1ccccc1 | 61
13 | COc1ccc(-c2c(C)nn(C)c2C)cc1CN[C@H]1CCCN[C@H]1c1ccccc1 | 82
14 | COc1ccc(SC)cc1CN[C@H]1CCCN[C@H]1c1ccccc1 | 94
15 | COc1ccc(S(C)(=O)=O)cc1CN[C@H]1CCCN[C@H]1c1ccccc1 | 25
16 | COc1ccc(-n2cncn2)cc1CN[C@H]1CCCN[C@H]1c1ccccc1 | 55
17 | COc1ccc(-c2nccn2C)cc1CN[C@H]1CCCN[C@H]1c1ccccc1 | 90
18 | COc1ccc(-c2ccncc2)cc1CN[C@H]1CCCN[C@H]1c1ccccc1 | 98

Test system: Substance-P receptor (Meriones unguiculatus)
Experiment: Compound was evaluated for its ex vivo binding affinity towards substance P receptor measured 15 minutes post administration to gerbil
Settings: Gerbillinae

Row | ED50 [mg/kg] | SMILES
19 | > 0.3 | COc1ccc(S(C)(=O)=O)cc1CN[C@H]1CCCN[C@H]1c1ccccc1

Test system: Mustela putorius furo
Experiment: Compound was evaluated in vivo for its antiemetic activity in ferret, which was administered subcutaneously immediately after (0 ptt) induction of emesis
Format: functional
Settings: not given
Procedure, shortened: (§1)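 Adult male ferrets (1.0–1.7 kg), whole-body X-irradiation at 2 Gy over about 5 min. Antagonist given sc 90 min before irradiation or immediately after it. Retches and vomits counted. ID90 is the lowest dose giving ≥90% inhibition of emesis versus untreated irradiated controls; n per group reported.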

Row | SMILES | ID90 [mg/kg]
20 | COc1ccc(-n2cnnn2)cc1CN[C@H]1CCCN[C@H]1c1ccccc1 | 0.1
21 | COc1ccccc1CN[C@H]1CCCN[C@H]1c1ccccc1 [CP-99994] | 1
22 | COc1ccc(-c2cncnc2)cc1CN[C@H]1CCCN[C@H]1c1ccccc1 | 3
23 | COc1ccc(-c2ccoc2)cc1CN[C@H]1CCCN[C@H]1c1ccccc1 | 0.3
24 | COc1ccc(-c2ccsc2)cc1CN[C@H]1CCCN[C@H]1c1ccccc1 | >3
25 | COc1ccc(F)cc1CN[C@H]1CCCN[C@H]1c1ccccc1 | 3
26 | COc1ccc(-c2nccs2)cc1CN[C@H]1CCCN[C@H]1c1ccccc1 | >3
27 | COc1ccc(SC)cc1CN[C@H]1CCCN[C@H]1c1ccccc1 | 1
28 | COc1ccc(S(C)(=O)=O)cc1CN[C@H]1CCCN[C@H]1c1ccccc1 | >10
29 | COc1ccc(-n2cncn2)cc1CN[C@H]1CCCN[C@H]1c1ccccc1 | 3
30 | COc1ccc(-c2ccncc2)cc1CN[C@H]1CCCN[C@H]1c1ccccc1 | 0.3

Molecular target: Substance-P receptor (Homo sapiens, UniProt P25103)
Sequence (P25103 whole entry): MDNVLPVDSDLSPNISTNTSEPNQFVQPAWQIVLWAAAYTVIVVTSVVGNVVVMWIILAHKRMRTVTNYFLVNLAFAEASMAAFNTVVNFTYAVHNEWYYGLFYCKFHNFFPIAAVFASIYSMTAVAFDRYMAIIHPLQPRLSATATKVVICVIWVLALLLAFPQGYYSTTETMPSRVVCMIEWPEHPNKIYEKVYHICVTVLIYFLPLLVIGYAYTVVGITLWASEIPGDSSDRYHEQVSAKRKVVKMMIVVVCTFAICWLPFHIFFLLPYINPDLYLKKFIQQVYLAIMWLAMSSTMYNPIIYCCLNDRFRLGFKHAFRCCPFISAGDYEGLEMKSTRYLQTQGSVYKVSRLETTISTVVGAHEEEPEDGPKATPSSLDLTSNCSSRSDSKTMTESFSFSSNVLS
Experiment: Binding affinity to Tachykinin receptor 1 stably expressed in chinese hamster ovary (CHO) cells
Format: cell-based
Settings: not given
Procedure, shortened: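 Membranes from CHO cells stably expressing human NK1 receptor, grown in DMEM/F12 with 10% FCS and 4 mM glutamine. Incubated 40 min at 22 °C with 0.7–1.0 nM [3H]substance P (final) in HEPES 50 mM/3 mM MnCl2, pH 7.4, 3 µg protein.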

Row | Ki [nM] | SMILES
31 | 0.0501 | COc1ccc(-c2c(C)noc2C)cc1CN[C@H]1CCCN[C@H]1c1ccccc1
32 | 0.0501 | COc1ccc(-n2cnnn2)cc1CN[C@H]1CCCN[C@H]1c1ccccc1
33 | 0.2 | COc1ccc(-c2nnnn2C)cc1CN[C@H]1CCCN[C@H]1c1ccccc1
34 | 0.126 | COc1ccc(-n2ncnn2)cc1CN[C@H]1CCCN[C@H]1c1ccccc1
35 | 0.501 | COc1ccc(-c2ccco2)cc1CN[C@H]1CCCN[C@H]1c1ccccc1
36 | 0.0501 | COc1ccc(Br)cc1CN[C@H]1CCCN[C@H]1c1ccccc1
37 | 0.158 | COc1ccc(-c2cncnc2)cc1CN[C@H]1CCCN[C@H]1c1ccccc1
38 | 2.51 | COc1ccc(-c2nnn(C)n2)cc1CN[C@H]1CCCN[C@H]1c1ccccc1
39 | 0.0631 | COc1ccc(-c2ccoc2)cc1CN[C@H]1CCCN[C@H]1c1ccccc1
40 | 0.0316 | COc1ccc(-c2ccsc2)cc1CN[C@H]1CCCN[C@H]1c1ccccc1
41 | 0.158 | COc1ccc(F)cc1CN[C@H]1CCCN[C@H]1c1ccccc1
42 | 0.794 | COc1ccc(-c2nccs2)cc1CN[C@H]1CCCN[C@H]1c1ccccc1
43 | 0.794 | COc1ccc(-c2c(C)nn(C)c2C)cc1CN[C@H]1CCCN[C@H]1c1ccccc1
44 | 0.0794 | COc1ccc(SC)cc1CN[C@H]1CCCN[C@H]1c1ccccc1
45 | 0.501 | COc1ccc(S(C)(=O)=O)cc1CN[C@H]1CCCN[C@H]1c1ccccc1
46 | 0.158 | COc1ccc(-n2cncn2)cc1CN[C@H]1CCCN[C@H]1c1ccccc1
47 | 2 | COc1ccc(-c2nccn2C)cc1CN[C@H]1CCCN[C@H]1c1ccccc1
48 | 0.0631 | COc1ccc(-c2ccncc2)cc1CN[C@H]1CCCN[C@H]1c1ccccc1

Test system: Mustela putorius furo
Experiment: Compound was evaluated in vivo for its antiemetic activity in ferret, which was administered subcutaneously 90 minutes before (90 ptt) induction of emesis
Format: functional
Settings: not given
Procedure, shortened: as §1

Row | SMILES | ID90 [mg/kg]
49 | COc1ccc(-c2c(C)noc2C)cc1CN[C@H]1CCCN[C@H]1c1ccccc1 | 1
50 | COc1ccc(-n2cnnn2)cc1CN[C@H]1CCCN[C@H]1c1ccccc1 | 0.1
51 | COc1ccc(-c2nnnn2C)cc1CN[C@H]1CCCN[C@H]1c1ccccc1 | >3
52 | COc1ccc(-n2ncnn2)cc1CN[C@H]1CCCN[C@H]1c1ccccc1 | >1
53 | COc1ccc(-c2ccco2)cc1CN[C@H]1CCCN[C@H]1c1ccccc1 | >3
54 | COc1ccc(-c2cncnc2)cc1CN[C@H]1CCCN[C@H]1c1ccccc1 | >3
55 | COc1ccc(-c2nnn(C)n2)cc1CN[C@H]1CCCN[C@H]1c1ccccc1 | >3
56 | COc1ccc(-c2ccoc2)cc1CN[C@H]1CCCN[C@H]1c1ccccc1 | 0.3
57 | COc1ccc(S(C)(=O)=O)cc1CN[C@H]1CCCN[C@H]1c1ccccc1 | >10
58 | COc1ccc(-n2cncn2)cc1CN[C@H]1CCCN[C@H]1c1ccccc1 | >3
59 | COc1ccc(-c2nccn2C)cc1CN[C@H]1CCCN[C@H]1c1ccccc1 | >3

Test system: not listed separately
Experiment: Lipophilicity
Format: physicochemical
Settings: octanol/water

Row | logD | SMILES
60 | 2.3 | COc1ccc(-c2c(C)noc2C)cc1CN[C@H]1CCCN[C@H]1c1ccccc1
61 | 0.5 | COc1ccc(-c2nnnn2C)cc1CN[C@H]1CCCN[C@H]1c1ccccc1
62 | 1.4 | COc1ccccc1CN[C@H]1CCCN[C@H]1c1ccccc1 [CP-99994]
63 | 3 | COc1ccc(-c2ccco2)cc1CN[C@H]1CCCN[C@H]1c1ccccc1
64 | 2.5 | COc1ccc(Br)cc1CN[C@H]1CCCN[C@H]1c1ccccc1
65 | 1.4 | COc1ccc(-c2cncnc2)cc1CN[C@H]1CCCN[C@H]1c1ccccc1
66 | 1.4 | COc1ccc(-c2nnn(C)n2)cc1CN[C@H]1CCCN[C@H]1c1ccccc1
67 | 2.5 | COc1ccc(-c2ccoc2)cc1CN[C@H]1CCCN[C@H]1c1ccccc1
68 | 3.1 | COc1ccc(-c2ccsc2)cc1CN[C@H]1CCCN[C@H]1c1ccccc1
69 | 1.8 | COc1ccc(F)cc1CN[C@H]1CCCN[C@H]1c1ccccc1
70 | 2.3 | COc1ccc(-c2nccs2)cc1CN[C@H]1CCCN[C@H]1c1ccccc1
71 | 2.3 | COc1ccc(-c2c(C)nn(C)c2C)cc1CN[C@H]1CCCN[C@H]1c1ccccc1
72 | 2 | COc1ccc(SC)cc1CN[C@H]1CCCN[C@H]1c1ccccc1
73 | 0.2 | COc1ccc(S(C)(=O)=O)cc1CN[C@H]1CCCN[C@H]1c1ccccc1
74 | 1.2 | COc1ccc(-n2cncn2)cc1CN[C@H]1CCCN[C@H]1c1ccccc1
75 | 1.2 | COc1ccc(-c2nccn2C)cc1CN[C@H]1CCCN[C@H]1c1ccccc1
76 | 2.2 | COc1ccc(-c2ccncc2)cc1CN[C@H]1CCCN[C@H]1c1ccccc1

Test system: not listed separately
Experiment: Compound was evaluated in vivo for plasma clearance in dog after intravenous dose at 2 mg/Kg
Format: ADME, organism-based, Canis lupus familiaris
Settings: read-out: Clp
Procedure, shortened: (§2)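 Beagle dogs, iv then oral crossover at 2 mg/kg with wash-out between doses. Blood drawn predose and at 0.08–8 h; plasma prepared at about 5 °C. Parent compound measured by solid-phase extraction and reversed-phase HPLC-UV. Plasma clearance taken from iv dosing; oral bioavailability F calculated from both routes.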

Row | clearance [mL/min/kg] | SMILES
77 | 24 | COc1ccc(-n2cnnn2)cc1CN[C@H]1CCCN[C@H]1c1ccccc1
78 | 94 | COc1ccccc1CN[C@H]1CCCN[C@H]1c1ccccc1 [CP-99994]
79 | 45 | COc1ccc(-c2ccoc2)cc1CN[C@H]1CCCN[C@H]1c1ccccc1
80 | 23 | COc1ccc(S(C)(=O)=O)cc1CN[C@H]1CCCN[C@H]1c1ccccc1

Test system: not listed separately
Experiment: Oral bioavailability in dog
Format: ADME, organism-based, Canis lupus familiaris
Settings: in vivo
Procedure, shortened: as §2

Row | bioavailability [%] | SMILES
81 | 76 | COc1ccc(-n2cnnn2)cc1CN[C@H]1CCCN[C@H]1c1ccccc1
82 | < 10 | COc1ccccc1CN[C@H]1CCCN[C@H]1c1ccccc1 [CP-99994]
83 | < 10 | COc1ccc(-c2ccoc2)cc1CN[C@H]1CCCN[C@H]1c1ccccc1
84 | 42 | COc1ccc(S(C)(=O)=O)cc1CN[C@H]1CCCN[C@H]1c1ccccc1

Test system: not listed separately
Experiment: Partition coefficient (logD)
Format: physicochemical
Settings: octanol/water

Row | logD | SMILES
85 | 0.8 | COc1ccc(-n2cnnn2)cc1CN[C@H]1CCCN[C@H]1c1ccccc1
86 | 0.8 | COc1ccc(-n2ncnn2)cc1CN[C@H]1CCCN[C@H]1c1ccccc1

Test system: Mustela putorius furo
Experiment: Compound was evaluated in vivo for its antiemetic activity in ferret, which was administered subcutaneously 90 minutes before (90 ptt) induction of emesis;>80% inhibition observed
Format: functional
Settings: not given

Row | SMILES | ID90 [mg/kg]
87 | COc1ccccc1CN[C@H]1CCCN[C@H]1c1ccccc1 [CP-99994] | 1
